{"source": "ChEMBL document CHEMBL3102785", "about": "“Characterization of the congeners in the lantibiotic NAI-107 complex” (2014)", "format_in_all_cases": "functional", "key": {"Enterococcus faecium [1]": {"test_system": "Enterococcus faecium", "experiment": "Antibacterial activity against Enterococcus faecium L569 expressing VanA gene after 24 hrs by broth microdilution method", "method_in_brief": "(§1)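 CLSI broth microdilution MIC in Müller Hinton broth with 20 mg/L CaCl2 and 10 mg/L MgCl2. Compounds were dissolved in DMSO and diluted in medium just before testing. Inoculum was 5 × 10^5 cfu/mL, incubated 24 h at 37 °C. MIC was the lowest concentration giving complete suppression of visible growth. Strains came from ATCC or an in-house collection (L-prefix).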"}, "Enterococcus faecium [2]": {"test_system": "Enterococcus faecium", "experiment": "Antibacterial activity against Enterococcus faecium L568 expressing VanS gene after 24 hrs by broth microdilution method", "method_in_brief": "as §1"}, "Enterococcus faecalis [3]": {"test_system": "Enterococcus faecalis", "experiment": "Antibacterial activity against Enterococcus faecalis L560 expressing VanA gene after 24 hrs by broth microdilution method", "method_in_brief": "as §1"}, "Enterococcus faecalis [4]": {"test_system": "Enterococcus faecalis", "experiment": "Antibacterial activity against Enterococcus faecalis L559 expressing VanS gene after 24 hrs by broth microdilution method", "method_in_brief": "as §1"}, "Streptococcus pyogenes": {"test_system": "Streptococcus pyogenes", "experiment": "Antibacterial activity against Streptococcus pyogenes L49 after 24 hrs by broth microdilution method"}, "Streptococcus pneumoniae": {"test_system": "Streptococcus pneumoniae", "experiment": "Antibacterial activity against Streptococcus pneumoniae ATCC 49619 after 24 hrs by broth microdilution method"}, "Staphylococcus aureus [5]": {"test_system": "Staphylococcus aureus", "experiment": "Antibacterial activity against Staphylococcus aureus GISA L3798 after 24 hrs by broth microdilution method", "method_in_brief": "(§2)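 Broth microdilution per CLSI in Müller Hinton broth with 20 mg/L CaCl2 and 10 mg/L MgCl2. Inoculum 5 × 10^5 cfu/mL, 24 h at 37 °C. Compounds dissolved in DMSO and diluted in medium just before testing. MIC taken as lowest concentration giving complete suppression of visible growth.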"}, "Staphylococcus aureus [6]": {"test_system": "Staphylococcus aureus", "experiment": "Antibacterial activity against methicillin-resistant Staphylococcus aureus ND035208 after 24 hrs by broth microdilution method", "method_in_brief": "as §2"}, "Staphylococcus aureus [7]": {"test_system": "Staphylococcus aureus", "experiment": "Antibacterial activity against methicillin-sensitive Staphylococcus aureus L819/ATCC 19636 after 24 hrs by broth microdilution method", "method_in_brief": "as §1"}}}
{"compound": "GENTAMICIN", "values": [{"measurement": "MIC", "setting": "Enterococcus faecium [1]", "result": 16, "unit": "µg/mL"}, {"measurement": "MIC", "setting": "Enterococcus faecium [2]", "result": 16, "unit": "µg/mL"}, {"measurement": "MIC", "setting": "Enterococcus faecalis [3]", "result": 4, "unit": "µg/mL"}, {"measurement": "MIC", "setting": "Enterococcus faecalis [4]", "result": 4, "unit": "µg/mL"}, {"measurement": "MIC", "setting": "Streptococcus pyogenes", "result": 16, "unit": "µg/mL"}, {"measurement": "MIC", "setting": "Streptococcus pneumoniae", "result": 8, "unit": "µg/mL"}, {"measurement": "MIC", "setting": "Staphylococcus aureus [5]", "result": 0.02, "unit": "µg/mL"}, {"measurement": "MIC", "setting": "Staphylococcus aureus [6]", "result": "> 128", "unit": "µg/mL"}, {"measurement": "MIC", "setting": "Staphylococcus aureus [7]", "result": 1, "unit": "µg/mL"}]}
{"compound": "C=C1NC(=O)[C@H](Cc2c[nH]c3ccc(Cl)cc23)NC(=O)[C@@H](NC(=O)/C(=C/C)NC(=O)[C@@H](N)C(C)C)CSC[C@@H](C(=O)N[C@@H]2C(=O)N3CCC[C@H]3C(=O)NCC(=O)N[C@H](C(=O)N[C@H](C(=O)N[C@H]3CSC[C@@H]4NC(=O)[C@H](CC(=O)O)NC(=O)[C@H](CSC[C@@H]5NC(=O)[C@H](Cc6ccccc6)NC(=O)[C@H](CS/C=C\\NC5=O)NC4=O)NC(=O)CNC(=O)CNC(=O)CNC(=O)[C@@H]4CC(O)CN4C3=O)[C@@H](C)O)CSC2C)NC(=O)[C@H](CC(C)C)NC1=O", "note": "(stereo not given in full)", "values": [{"measurement": "MIC", "setting": "Enterococcus faecium [1]; L569, 24 h", "result": 4, "unit": "µg/mL"}, {"measurement": "MIC", "setting": "Enterococcus faecium [2]; L568, 24 h", "result": 4, "unit": "µg/mL"}, {"measurement": "MIC", "setting": "Enterococcus faecalis [3]; L560, 24 h", "result": 2, "unit": "µg/mL"}, {"measurement": "MIC", "setting": "Enterococcus faecalis [4]; L559, 24 h", "result": 2, "unit": "µg/mL"}, {"measurement": "MIC", "setting": "Streptococcus pyogenes; L49, 24 h", "result": "≤ 0.001", "unit": "µg/mL"}, {"measurement": "MIC", "setting": "Streptococcus pneumoniae; ATCC 49619, 24 h", "result": 0.03, "unit": "µg/mL"}, {"measurement": "MIC", "setting": "Staphylococcus aureus [5]; GISA L3798, 24 h", "result": 2, "unit": "µg/mL"}, {"measurement": "MIC", "setting": "Staphylococcus aureus [6]; ND035208, 24 h", "result": 1, "unit": "µg/mL"}, {"measurement": "MIC", "setting": "Staphylococcus aureus [7]; L819/ATCC 19636, 24 h", "result": 0.25, "unit": "µg/mL"}]}
{"compound": "C=C1NC(=O)[C@H](Cc2c[nH]c3ccccc23)NC(=O)[C@@H](NC(=O)/C(=C/C)NC(=O)[C@@H](N)C(C)C)CSC[C@@H](C(=O)N[C@@H]2C(=O)N3CCC[C@H]3C(=O)NCC(=O)N[C@H](C(=O)N[C@H](C(=O)N[C@H]3CSC[C@@H]4NC(=O)[C@H](CC(=O)O)NC(=O)[C@H](CSC[C@@H]5NC(=O)[C@H](Cc6ccccc6)NC(=O)[C@H](CS/C=C\\NC5=O)NC4=O)NC(=O)CNC(=O)CNC(=O)CNC(=O)[C@@H]4CCCN4C3=O)[C@@H](C)O)CSC2C)NC(=O)[C@H](CC(C)C)NC1=O", "note": "(stereo not given in full)", "values": [{"measurement": "MIC", "setting": "Enterococcus faecium [1]; L569, 24 h", "result": 32, "unit": "µg/mL"}, {"measurement": "MIC", "setting": "Enterococcus faecium [2]; L568, 24 h", "result": 32, "unit": "µg/mL"}, {"measurement": "MIC", "setting": "Enterococcus faecalis [3]; L560, 24 h", "result": 32, "unit": "µg/mL"}, {"measurement": "MIC", "setting": "Enterococcus faecalis [4]; L559, 24 h", "result": 64, "unit": "µg/mL"}, {"measurement": "MIC", "setting": "Streptococcus pyogenes; L49, 24 h", "result": "≤ 0.03", "unit": "µg/mL"}, {"measurement": "MIC", "setting": "Streptococcus pneumoniae; ATCC 49619, 24 h", "result": "≤ 0.03", "unit": "µg/mL"}, {"measurement": "MIC", "setting": "Staphylococcus aureus [5]; GISA L3798, 24 h", "result": 16, "unit": "µg/mL"}, {"measurement": "MIC", "setting": "Staphylococcus aureus [6]; ND035208, 24 h", "result": 8, "unit": "µg/mL"}, {"measurement": "MIC", "setting": "Staphylococcus aureus [7]; L819/ATCC 19636, 24 h", "result": 4, "unit": "µg/mL"}]}
{"compound": "C=C1NC(=O)[C@H](Cc2c[nH]c3ccc(Cl)cc23)NC(=O)[C@@H](NC(=O)/C(=C/C)NC(=O)[C@@H](N)C(C)C)CSC[C@@H](C(=O)N[C@@H]2C(=O)N3CCC[C@H]3C(=O)NCC(=O)N[C@H](C(=O)N[C@H](C(=O)N[C@H]3CSC[C@@H]4NC(=O)[C@H](CC(=O)O)NC(=O)[C@H](CSC[C@@H]5NC(=O)[C@H](Cc6ccccc6)NC(=O)[C@H](CS/C=C\\NC5=O)NC4=O)NC(=O)CNC(=O)CNC(=O)CNC(=O)[C@@H]4CCCN4C3=O)[C@@H](C)O)CSC2C)NC(=O)[C@H](CC(C)C)NC1=O", "note": "(stereo not given in full)", "values": [{"measurement": "MIC", "setting": "Enterococcus faecium [1]; L569, 24 h", "result": 8, "unit": "µg/mL"}, {"measurement": "MIC", "setting": "Enterococcus faecium [2]; L568, 24 h", "result": 8, "unit": "µg/mL"}, {"measurement": "MIC", "setting": "Enterococcus faecalis [3]; L560, 24 h", "result": 4, "unit": "µg/mL"}, {"measurement": "MIC", "setting": "Enterococcus faecalis [4]; L559, 24 h", "result": 8, "unit": "µg/mL"}, {"measurement": "MIC", "setting": "Streptococcus pyogenes; L49, 24 h", "result": "≤ 0.001", "unit": "µg/mL"}, {"measurement": "MIC", "setting": "Streptococcus pneumoniae; ATCC 49619, 24 h", "result": 0.03, "unit": "µg/mL"}, {"measurement": "MIC", "setting": "Staphylococcus aureus [5]; GISA L3798, 24 h", "result": 4, "unit": "µg/mL"}, {"measurement": "MIC", "setting": "Staphylococcus aureus [6]; ND035208, 24 h", "result": 4, "unit": "µg/mL"}, {"measurement": "MIC", "setting": "Staphylococcus aureus [7]; L819/ATCC 19636, 24 h", "result": 0.5, "unit": "µg/mL"}]}
{"compound": "C=C1NC(=O)[C@H](Cc2c[nH]c3ccc(Cl)cc23)NC(=O)[C@@H](NC(=O)/C(=C/C)NC(=O)[C@@H](N)C(C)C)CSC[C@@H](C(=O)N[C@@H]2C(=O)N3CCC[C@H]3C(=O)NCC(=O)N[C@H](C(=O)N[C@H](C(=O)N[C@H]3CSC[C@@H]4NC(=O)[C@H](CC(=O)O)NC(=O)[C@H](CSC[C@@H]5NC(=O)[C@H](Cc6ccccc6)NC(=O)[C@H](CS/C=C\\NC5=O)NC4=O)NC(=O)CNC(=O)CNC(=O)CNC(=O)[C@@H]4C(O)C(O)CN4C3=O)[C@@H](C)O)CSC2C)NC(=O)[C@H](CC(C)C)NC1=O", "note": "(stereo not given in full)", "values": [{"measurement": "MIC", "setting": "Enterococcus faecium [1]; L569, 24 h", "result": 4, "unit": "µg/mL"}, {"measurement": "MIC", "setting": "Enterococcus faecium [2]; L568, 24 h", "result": 4, "unit": "µg/mL"}, {"measurement": "MIC", "setting": "Enterococcus faecalis [3]; L560, 24 h", "result": 1, "unit": "µg/mL"}, {"measurement": "MIC", "setting": "Enterococcus faecalis [4]; L559, 24 h", "result": 2, "unit": "µg/mL"}, {"measurement": "MIC", "setting": "Streptococcus pyogenes; L49, 24 h", "result": "≤ 0.001", "unit": "µg/mL"}, {"measurement": "MIC", "setting": "Streptococcus pneumoniae; ATCC 49619, 24 h", "result": 0.015, "unit": "µg/mL"}, {"measurement": "MIC", "setting": "Staphylococcus aureus [5]; GISA L3798, 24 h", "result": 1, "unit": "µg/mL"}, {"measurement": "MIC", "setting": "Staphylococcus aureus [6]; ND035208, 24 h", "result": 1, "unit": "µg/mL"}, {"measurement": "MIC", "setting": "Staphylococcus aureus [7]; L819/ATCC 19636, 24 h", "result": 0.25, "unit": "µg/mL"}]}
